Assay results from PMC11618456 (Nature Communications, 2024).
Blank lines part the entries; values can stand above or below the molecule they belong to.

Legend:
[1] = Metabolic stability in human liver microsomes; format: in vitro ADME; settings: for Stability in HLM (% remaining) 30 min / Stability in HLM (% remaining) 60 min: 1 mg/mL HLM, 1 mM NADPH, 20 µM compound, mean ± SD
In short: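 Incubations in 1× PBS held 1 mg/mL HLM, 1 mM NADPH and 20 µM test compound at 37 °C for up to 60 min. Remaining compound was quantified by UPLC-QTOFMS, n = 3 per time point.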

Cytotoxicity MTT assay = format: cell-based; settings: human, A549 cells, CC50, half-cytotoxic concentration, 72 h, MTT; mean ± SD (n ≥ 3)
A549 cells = experiment: Cytotoxicity MTT assay; format: cell-based; settings: Table 1
ABCB1 = experiment: Effect on ABCB1; format: in vivo, mouse; settings: WT mice, 100 mg/kg po pretreatment, paclitaxel as substrate
[2] = Pharmacokinetics in WT mice after oral treatment; format: in vivo, mouse; settings: 100 mg/kg po, Fig. 1d
WT mice = experiment: Sub-chronic study; format: in vivo, mouse; settings: 100 mg/kg po, 23 days
In short: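 Male wild-type mice aged 8 weeks got vehicle or test compound 100 mg/kg orally for 23 days (n = 4 per group), weighed daily before dosing. On day 24, blood, liver, kidney and spleen were collected for organ/body weight ratios. Serum ALT, AST and ALP were measured by enzymatic kits, and liver histology was assessed.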

Fech-mut mice [3] = experiment: EPP-associated phototoxicity in Fech-mut mice after light exposure; format: in vivo, mouse
[4] = tested on: PPIX in serum of Fech-mut mice; experiment: PPIX distribution in serum of Fech-mut mice; format: in vivo, mouse; settings: 100 mg/kg po
ABCG2 = biological target: T1, ABCG2 (Mus musculus, UniProt Q7TMS5); experiment: PPIX efflux from RBCs of Fech-mut mice; format: cell-based; settings: 10 µM, up to 3 h
T1 sequence (Q7TMS5 1-657): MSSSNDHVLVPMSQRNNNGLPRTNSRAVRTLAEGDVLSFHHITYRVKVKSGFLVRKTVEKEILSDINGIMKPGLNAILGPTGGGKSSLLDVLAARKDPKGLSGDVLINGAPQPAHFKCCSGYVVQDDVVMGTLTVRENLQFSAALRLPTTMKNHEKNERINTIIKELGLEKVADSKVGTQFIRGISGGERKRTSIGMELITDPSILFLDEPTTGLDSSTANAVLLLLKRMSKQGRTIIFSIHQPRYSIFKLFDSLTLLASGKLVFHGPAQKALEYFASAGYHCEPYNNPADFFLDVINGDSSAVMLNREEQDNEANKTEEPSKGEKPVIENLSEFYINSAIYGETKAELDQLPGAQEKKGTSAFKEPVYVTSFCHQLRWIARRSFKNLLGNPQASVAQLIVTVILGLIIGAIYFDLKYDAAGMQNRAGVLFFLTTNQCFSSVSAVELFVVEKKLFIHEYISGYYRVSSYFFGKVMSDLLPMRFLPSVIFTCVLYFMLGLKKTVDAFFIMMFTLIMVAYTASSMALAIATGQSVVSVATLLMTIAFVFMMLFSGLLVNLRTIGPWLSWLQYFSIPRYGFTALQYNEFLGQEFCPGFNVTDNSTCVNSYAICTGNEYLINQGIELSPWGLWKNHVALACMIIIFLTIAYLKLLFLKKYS
In short: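 Fech-mut mouse RBCs were cultured in phenol-red-free RPMI 1640 at 2 × 10^8 cells/well, 37 °C, gently shaken and light-protected, with or without 10 µM test compound for 1 or 3 h. Medium PPIX was read by fluorescence (ex 405 nm, em 630 nm) and expressed as % of RBC PPIX at time 0. n = 3 mice, duplicate incubations, mean ± SEM.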

Fech-mut mice [5] = experiment: Safety after short-term treatment; format: in vivo, mouse; settings: 100 mg/kg po, 5 days
in vitro = settings: Fech-mut (BALB/c background), mouse, serum from Fech-mut mice treated with K31, oral, 100 mg/kg

SMILES: COc1ccc2c3c([nH]c2c1)[C@H](CC(C)C)N1C(=O)[C@H](CC(=O)NC(C)C)NC(=O)[C@@H]1C3 [K31]
Stability in HLM (% remaining) 30 min [1]: 65 ± 3 % remaining
Stability in HLM (% remaining) 60 min [1]: 49 ± 9 % remaining
metabolic stability (in words) ([1]; incubation with human liver microsomes, Fig. 1c): significantly improved
cytotoxicity compared with other Ko143 analogs (A549 cells): less cytotoxic when compared to other Ko143 analogs
CC50 at 72 h (Cytotoxicity MTT assay): > 100 µM
inhibitory effect on ABCB1 (ABCB1): no inhibitory effect
pharmacokinetic profile after oral treatment (in words) [2]: outstanding pharmacokinetic profiles
biomarkers of liver toxicity (ALT, AST, ALP) (in words) (WT mice): did not alter
growth (body weight gain) (in words) (WT mice): did not alter
ratios of organ (liver, kidney, and spleen) to body weight (in words) (WT mice): did not alter
withdrawal test: phototoxicity after K31 withdrawal (Fech-mut mice [3]; 100 mg/kg po days 1-4, then withdrawn, light continued days 5-8): recurrence of light-triggered phototoxicity was observed in the skin of Fech-mut mice from the second day of K31 withdrawal
oxidative stress and inflammation in the skin (Fech-mut mice [3]; 100 mg/kg po, light exposure, once daily for 5 days): attenuated oxidative stress and inflammation
light-triggered phototoxicity (gross appearance of the skin) (Fech-mut mice [3]; 30 and 100 mg/kg po, once daily for 5 days, both sexes): significantly decreased
histological changes of skin (missing epidermis, damaged subepidermal collagen) (Fech-mut mice [3]; po pretreatment, light exposure, H&E, Sirius Red): prevented
PPIX in serum (in words) [4]: significant decrease
PPIX release from the RBCs of Fech-mut mice (in words) (ABCG2): markedly decreased
PPIX levels in the liver (in words) (Fech-mut mice [5]): did not alter
liver damage, alanine aminotransaminase (in words) (Fech-mut mice [5]): did not potentiate liver damage
mean corpuscular hemoglobin in blood (in words) (Fech-mut mice [5]): no significant impact
total hemoglobin in blood (in words) (Fech-mut mice [5]): no significant impact
morphological changes in the liver and kidney (Fech-mut mice [5]; H&E): did not cause morphological changes
fraction unbound at 16 h (in vitro): 0.0585

SMILES: COc1ccc2c3c([nH]c2c1)[C@H](CC(C)C)N1C(=O)[C@H](CC(=O)N2CCCCC2)NC(=O)[C@@H]1C3 [K25]
CC50 at 72 h (Cytotoxicity MTT assay): 26.5 ± 2.5 µM

Now from value to molecule, other results behind:

Stability in HLM (% remaining) 30 min [1]: 37 ± 3 % remaining
Stability in HLM (% remaining) 60 min [1]: 18 ± 1 % remaining
SMILES: COc1ccc2c3c([nH]c2c1)[C@H](CC(C)C)N1C(=O)[C@H](CC(=O)NCc2ccccc2)NC(=O)[C@@H]1C3 [K33]
CC50 at 72 h (Cytotoxicity MTT assay): 31.1 ± 3.7 µM

Stability in HLM (% remaining) 30 min [1]: 45 ± 2 % remaining
Stability in HLM (% remaining) 60 min [1]: 26 ± 2 % remaining
SMILES: COc1ccc2c3c([nH]c2c1)[C@H](CC(C)C)N1C(=O)[C@H](CC(=O)NC2CCCCC2)NC(=O)[C@@H]1C3 [K23]
CC50 at 72 h (Cytotoxicity MTT assay): 46.6 ± 0.9 µM

Stability in HLM (% remaining) 30 min [1]: 74 ± 25 % remaining
Stability in HLM (% remaining) 60 min [1]: 60 ± 3 % remaining
SMILES: COc1ccc2c3c([nH]c2c1)[C@H](CC(C)C)N1C(=O)[C@H](CC(=O)NC(C)(C)C)NC(=O)[C@@H]1C3 [K3]
CC50 at 72 h (Cytotoxicity MTT assay): 58.9 ± 5.3 µM
